Source: PubChem BioAssay (several laboratories)
Compounds with a hit are over-represented: about 9.8% of the library has one in this group of screens.
WT yeast gro inh: growth inhibition of WT strain, primary screen, mitochondrial fusion inhibitor project, WT and mutant strains, chemical genetic. mitochondrial fusion phenotypic screen. actives 2.1% (n = 190,000). inhibition, % at 10 µM. AID 1362, 2008; in the data active = inhibition above about 58%; tested in S. cerevisiae
PMI act: activators of human PMI, primary screen, biochemical, fluorescence intensity, near-Km mannose 6-phosphate; Mannose-6-phosphate isomerase (Homo sapiens), P34949; purified human PMI, coupled resazurin fluorescence, 20 min; hits give high values; 1 = vehicle control, 0 substrate-free wells; activation factor at 20 µM; actives 0.005% (n = 190,000);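 active = activation factor of 2 or more at 20 µM, relative to plate controls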
PMI act satM6P: human PMI activators, high substrate, primary screen, biochemical, fluorescence intensity, near-saturating mannose 6-phosphate; Mannose-6-phosphate isomerase (Homo sapiens), P34949; coupled PMI enzyme assay, resazurin fluorescence, 20 min; hits give high values; 1 = untreated enzyme, 0 = substrate-free blank; activation factor at 20 µM; actives 0.34% (n = 190,000); AID 1216, 2008;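 active = activation factor of 2 or more at 20 µM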
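Test system: human phosphomannose isomerase with PGI, G6PDH, diaphorase coupling enzymes; amount: 15 ng/mL PMI; incubation: enzyme reaction with compound 20 min at room temperature; technique: resorufin fluorescence (Ex 544/Em 590 nm) from resazurin via diaphorase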
m-calpain inh: inhibitors of pig calpain II, primary screen, biochemical, fluorogenic peptide substrate, 1536-well; purified calpain II, 30 min; inhibition, % at 16 µM; actives 0.37% (n = 220,000);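 active = inhibition above about 50%, limit read from the data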
Rad51 HR inh: human RAD51 strand exchange inhibitors, primary screen, biochemical, fluorescence; DNA repair protein RAD51 homolog 1 (Homo sapiens), Q06609; hRad51 DNA strand exchange, fluorescence dequenching; inhibition, % at 10 µM; actives 0.085% (n = 200,000);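 active = inhibition above 40% at the single screening dose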;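 note: 0% = DMSO control wells and 100% = blanks with heterologous ssDNA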
Target sequence (Q06609 whole entry, looked up): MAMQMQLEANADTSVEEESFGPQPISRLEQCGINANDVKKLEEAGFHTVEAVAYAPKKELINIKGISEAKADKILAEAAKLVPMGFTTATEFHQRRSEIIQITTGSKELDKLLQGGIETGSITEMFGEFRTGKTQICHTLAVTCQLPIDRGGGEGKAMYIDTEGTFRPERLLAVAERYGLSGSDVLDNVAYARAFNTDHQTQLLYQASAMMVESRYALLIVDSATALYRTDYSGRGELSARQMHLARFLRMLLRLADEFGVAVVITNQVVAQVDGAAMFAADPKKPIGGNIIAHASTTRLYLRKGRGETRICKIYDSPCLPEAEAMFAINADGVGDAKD
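System: hRad51 filaments on single-stranded DNA; reagent: Fluorescein- and BHQ1-tagged 47-mer duplex; compound dosing: one concentration, 10 µM final; timing: filaments 15 min 37 °C, then compound 30 min; measured by: fluorescein emission 520 nm, excitation 485 nm; benchmarks: per-plate controls and blanks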
L major viab: Leishmania major promastigote growth inhibition, primary screen. inhibition, % at 10 µM. actives 9% (n = 200,000). AID 1063, 2008. Leishmania major promastigotes, resazurin fluorescence viability; in the data active = inhibition above about 50%;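 note: promastigotes grown with compound for 44 hours at 28 °C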
* hit, by the source's call; i = inactive; . = no result given.

SMILES	WT yeast gro inh	PMI act	PMI act satM6P	m-calpain inh	Rad51 HR inh	L major viab
CCOc1ccc(-c2nc(C#N)c(NCC3CCCO3)o2)cc1 (stereo not drawn)	-9.1	0.9	0.9	-273.1	5.9	-1.1
CCOC(=O)c1cnc(Nc2nc3ccccc3o2)nc1CN1CCN(C)CC1	19.5	1.4	1.6	31.1	.	76.5*
O=[N+]([O-])c1cccc(/C=N/Nc2nc(NCc3ccccc3)nc(N3CCOCC3)n2)c1O	-10.0	.	.	-229.2	.	98.6*
COc1ccc(C(O)c2coc3ccc(O)c(CN(C)C)c23)cc1 (stereo not drawn)	14.2	0.9	1	-22.0	0.2	99.7*
O=C(c1cccc(F)c1)N1CCN(CC2CC3C=CC2C3)CC1 (stereo not drawn)	13.9	1	1.1	-23.0	0.8	85.5*
Cc1ccc(NC(=O)c2cccc(S(=O)(=O)N(C)c3ccccc3)c2)cc1S(=O)(=O)N1CCOCC1	-10.2	0.8	1	-53.7	5.9	98.3*
Cc1ccc(-n2nc(C)c(/C=N/n3c(C)n[nH]c3=S)c2Cl)cc1	8.4	1.1	1	20.4	-0.1	18.2
O=C(Nc1ccc(NC(=O)C2CC2)nc1)c1ccco1	-3.7	1	1.1	2.5	-2.7	-3.0
COc1cc(C(=S)N2CCN(c3ccccc3Cl)CC2)cc(O)c1O	-2.7	0.3	0.9	-19.9	8.7	16.0
COc1ccc(OCC(O)CNC(=O)c2ccc(C)cc2)cc1 (stereo not drawn)	.	.	.	-5.1	11.6	.
CSc1nc2ccc(NS(=O)(=O)c3ccc([N+](=O)[O-])cc3)cc2s1	.	.	.	-2.7	-81.4	.
Cc1ccc(S(=O)(=O)N2CCOCC2)cc1NC(=O)CN1CCN(c2ccc(O)cc2)CC1	-8.5	0.8	0.5	-8.0	3.0	17.1
O=C(NCCCn1ccnc1)c1cc(-c2ccncc2)nc2ccccc12	-5.0	1	1.1	-18.0	.	-4.1
O=C(c1ccco1)N1CCN(Cc2cccnc2)CC1	-3.2	1	1	-7.2	0.5	-5.3
N#CC(Sc1ccccn1)c1ccc(Cl)cc1 (stereo not drawn)	73.1*	1	1	-4.3	4.0	-2.6
CC(Cc1cccs1)NC(=S)Nc1ccc(F)cc1 (stereo not drawn)	15.1	1	1	-5.5	-1.9	50.7*
Cc1[nH][nH]c(=O)c1C=NCc1cccc(C(F)(F)F)c1	-10.8	1	1	-18.8	4.4	-5.0
COc1ccccc1NC(=O)CN(C)S(=O)(=O)c1cc(C)ccc1OC	-23.3	1	0.9	-13.2	7.1	8.6
CC(C)[C@H](NC(=O)OC(C)(C)C)c1nnc(S(=O)(=O)Cc2c(F)cccc2Cl)o1	.	1	1	.	0.7	.
CCN(Cc1ccccc1)c1ccc(/C=N/NS(=O)(=O)c2cccc([N+](=O)[O-])c2)cc1	11.4	1.5	2*	-25.4	.	-6.1
O=C(CSc1ccc2nnc(-c3ccncc3)n2n1)Nc1nccs1	-13.4	1.3	1.1	65.1*	15.3	-2.5
Cc1ccc(NC(=S)N(Cc2ccco2)C(C)c2cccs2)c(Cl)c1 (stereo not drawn)	66.1*	0.9	0.9	15.3	-4.6	36.4
O=C(CN1CCc2ccccc2C1)Nc1ccccc1N1CCCCCC1	61.4*	0.9	1.2	32.6	0.0	30.6
COc1ccccc1Nc1nc(NCc2ccco2)c2ccccc2n1	.	.	.	14.2	0.9	.
CC(C)C(=O)N1CCN(c2ccc(NC(=O)c3ccc([N+](=O)[O-])o3)cc2Cl)CC1	93.6*	1	0.9	-8.3	3.9	100.7*
SMILES	WT yeast gro inh	PMI act	PMI act satM6P	m-calpain inh	Rad51 HR inh	L major viab
O=C(CSCC(=O)N1CCCc2ccccc21)Nc1nc(-c2ccccc2)cs1	53.0	1	1	0.9	-0.3	34.5
C=CCNC(=S)NNC(=O)c1cc(O)ccc1O	7.4	0.8	0.8	-27.1	-6.3	-7.2
N#Cc1c(NCCCO)nc(NCc2ccccc2)c2c1CCN(Cc1ccccc1)C2	55.1	0.4	0.4	-470.4	-2.8	58.8*
CCN(CC)c1ccc(/C=N/NC(=O)c2ccco2)cc1	4.5	1.1	1	10.8	2.1	50.4*
COc1ccc(N2CCN(C(c3cc4cc(C)ccc4[nH]c3=O)c3nnnn3Cc3ccccc3)CC2)cc1 (stereo not drawn)	6.4	0.7	0.8	-298.8	10.0	99.1*
CCCCC(=O)N1CCN(c2ccc(OC)cc2[N+](=O)[O-])CC1	0.9	1	1	-6.3	8.5	31.7
CC(C)(CO)NCc1ccc(Br)cc1	1.7	1.1	1.1	-2.1	43.5*	6.7
Nc1cc(-c2cccc(Br)c2)nn1Cc1ccccc1	10.1	0.9	0.9	16.8	10.1	3.4
Cc1ccc(-n2c(SCCN)nnc2-c2cccc(C)c2)cc1	.	.	.	-3.8	19.2	.
CC1CCCCN1CC(=O)Nc1ccc(Oc2ccccc2)cc1 (stereo not drawn)	0.9	1.1	1.1	-12.3	-0.6	96.3*
COc1ccccc1/C=C/C(=O)c1ccc(NC(C)=O)cc1	22.9	1	0.9	6.2	-11.4	99.7*
COc1ccccc1NS(=O)(=O)c1cc(NC(=O)c2ccccc2F)ccc1N1CCOCC1	-5.2	0.9	1	-54.2	2.6	40.0
CN(c1ccccc1C(=O)Nc1ccc(S(=O)(=O)N2CCOCC2)cc1)S(=O)(=O)c1ccccc1	-6.1	0.9	0.9	10.2	-2.0	90.8*
CCOC(=O)c1ccc(-c2ccc(CO)o2)cc1	21.7	0.8	0.9	i	2.0	-7.1
O=C(CN(CCc1ccccc1)S(=O)(=O)c1ccc(Cl)cc1)N/N=C/c1ccccc1C(=O)O	8.1	1	0.9	27.6	-5.5	-1.6
O=c1c(-c2ccc(Cl)cc2)coc2c(CN3CCOCC3)c(O)ccc12	3.3	1	1	i	7.1	59.3*
COc1ccc(C(=O)NCC2CCCO2)cc1 (stereo not drawn)	-13.2	1.1	1	-19.1	-34.6	6.6
Cc1[nH]n(-c2ncc(-c3ccccc3)s2)c(=O)c1C(c1ccc(Br)cc1)C(C#N)C#N (stereo not drawn)	-4.5	1.2	1.3	-73.1	.	80.8*
N#C/C(=C\c1cn(-c2ccccc2)nc1-c1ccccc1)S(=O)(=O)c1ccccc1	-10.8	1.1	0.9	-95.9	-12.4	4.7
O=C(NCCCN1CCOCC1)c1cc(-c2ccc(Br)cc2)on1	24.1	1	1	-18.5	-1.3	94.3*
Cc1nc2ccc(NC(=O)c3cccc(S(=O)(=O)N(C)c4ccccc4)c3)cc2s1	23.6	0.7	0.9	4.1	-2.2	98.8*
Cc1nn(C)cc1/C=C/C(=O)c1cccs1	-8.6	1.1	1	-34.5	3.2	15.1
